Key:
Oryctolagus cuniculus = organism: Oryctolagus cuniculus; test: Activation of actin-stimulated rabbit psoas skeletal muscle myosin S1 fragment ATPase activity at 100 uM after 10 mins by spectrophotometric analysis
Summary of the method: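 Rabbit skeletal S1 myosin with actin thin filament complex at pCa 6.5, in 20 mM Tris HCl pH 7.5, 15 mM KCl, 6 mM MgCl2, 1 mM ATP. Compound at single 100 uM dose, 10 min at room temperature. Cytophos stop; phosphate read at 650 nm. % activity versus blank-corrected DMSO control.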

Rattus norvegicus [1] = test: Positive inotropic activity in Sprague-Dawley rat heart assessed as ejection fraction at 2 to 16 ug/kg/min for 3 mins by echocardiographic analysis; format: functional
Summary of the method: (§1)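 Seven-week-old male Sprague-Dawley rats under 1.5 % isoflurane via nosecone. Drug given through a right internal jugular vein central line. Left ventricular fractional shortening and ejection fraction measured by echocardiography with and without sample, expressed as % increase.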

Bos taurus = organism: Bos taurus; test: Activation of actin-stimulated bovine cardiac myosin S1 fragment ATPase activity in sarcomere at 10 uM after 10 mins by spectrophotometric analysis
Summary of the method: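 Bovine cardiac S1 myosin with actin thin filament complex at pCa 6.5, in 20 mM Tris HCl pH 7.5, 15 mM KCl, 6 mM MgCl2, 1 mM ATP. Compound at 10 μM, 10 min at room temperature. Stopped with Cytophos reagent; liberated phosphate read at 650 nm. % activity calculated relative to DMSO negative control, blank-corrected.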

Rattus norvegicus [2] = test: Positive inotropic activity in Sprague-Dawley rat heart assessed as left ventricle fractional shortening at 2 to 16 ug/kg/min for 3 mins by echocardiographic analysis; format: functional; summary of the method: as §1
Gallus gallus = organism: Gallus gallus; test: Activation of actin-stimulated chicken gizzard smooth muscle myosin S1 fragment ATPase activity at 100 uM after 10 mins by spectrophotometric analysis
Summary of the method: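 Chicken gizzard smooth muscle S1 myosin with actin plus tropomyosin at pCa 6.5, in 20 mM Tris HCl pH 7.5, 15 mM KCl, 6 mM MgCl2, 1 mM ATP. Compound at single 100 uM dose, 10 min at room temperature. Cytophos stop; phosphate read at 650 nm. % activity versus blank-corrected DMSO control.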

[3] = Stability of the compound after 3 months by TLC analysis; format: physicochemical; conditions: 2191.5 h
[4] = Solubility of the compound in water; format: physicochemical; conditions: buffer
Summary of the method: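 Final solution concentration measured by HPLC against three standards of known concentration.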

Which Activity (Oryctolagus cuniculus) does the source give for `O=C(NCCCc1ccccc1)NCCN1CCOCC1` here?
Its Activity is -5.3%.

And the Activity (Rattus norvegicus [1])?
Its Activity is 15.65%.

And the Activity (Bos taurus)?
The Activity was 44%.

And the Activity (Rattus norvegicus [2])?
The Activity was 24.79%.

What about the Activity (Gallus gallus) of the same compound?
Its Activity is 3.1%.

With `O=C(NCCCc1ccccc1)N1CCCC1c1ccccc1` (configuration not stated) as the compound, how does the Activity (Bos taurus) read?
Its Activity is 32.4%.

For `O=C(NCCCC1CCCCC1)NCCC1CCCCC1`, which Activity (Bos taurus) is on record?
The Activity was 44.4%.

With `O=C(NCCCc1ccccc1)NCCc1ccco1` as the compound, how does the Activity (Bos taurus) read?
Its Activity is 30.6%.

With `O=C(NCCCN1CCOCC1)NCCc1ccccc1` as the compound, how does the Activity (Bos taurus) read?
The Activity was 32.9%.

Which Activity (Oryctolagus cuniculus) does the source give for `O=C(NCCCc1ccccc1)NCCc1ccccc1` here?
Its Activity is -2.1%.

What about the Activity (Rattus norvegicus [1]) of the same compound?
Its Activity is 12.15%.

And the Activity (Bos taurus)?
Its Activity is 51.1%.

And the Activity (Rattus norvegicus [2])?
Its Activity is 18.9%.

And the Activity (Gallus gallus)?
The Activity was -4.7%.

For `O=C(COCCc1ccccc1)COCc1ccccc1`, which Activity (Bos taurus) is on record?
Its Activity is 42.9%.

And the Stability [3]?
Its Stability is “Unstable”.

With `O=C(NCCCn1ccnc1)NCCc1ccccc1` as the compound, how does the Activity (Bos taurus) read?
Its Activity is 32.6%.

Which Activity (Bos taurus) does the source give for `c1ccc(CCCCNCCCc2ccccc2)cc1` here?
Its Activity is 11.9%.

Which Activity (Bos taurus) does the source give for `O=C(NCCCc1ccccc1)NCc1cccs1` here?
Its Activity is 47.6%.

For `O=S(=O)(NCCCc1ccccc1)NCCc1ccccc1`, which Activity (Bos taurus) is on record?
The Activity was 32.1%.

Which Activity (Bos taurus) does the source give for `O=C(NCCCc1ccccc1)NCCC1CCCCC1` here?
Its Activity is 61.4%.

With `O=C(NCCCc1ccccc1)NCCc1cccs1` as the compound, how does the Activity (Bos taurus) read?
Its Activity is 29.6%.

Which Activity (Bos taurus) does the source give for `O=C(NCCCc1ccccc1)NC1CCCCC1` here?
Its Activity is 20.3%.

For `O=C(NCCCC1CCCCC1)NCCc1ccccc1`, which Activity (Bos taurus) is on record?
Its Activity is 37.9%.

For `O=C(NCCc1ccccc1)N1CCC(c2ccccc2)CC1`, which Activity (Bos taurus) is on record?
Its Activity is 46.6%.

What about the solubility [4] of the same compound?
Its solubility is “Insoluble”.

With `O=C(NCCCc1ccccc1)NCC1CCCCC1` as the compound, how does the Activity (Bos taurus) read?
Its Activity is 60.2%.
